pIC50, pKi: −log10 of the molar value.
Target: T1, Sodium channel protein type 9 subunit alpha (Homo sapiens, UniProt Q15858)
Assay: Inhibition of human Nav 1.7 channel by electrophysiology
Target sequence in this assay (Q15858 whole entry): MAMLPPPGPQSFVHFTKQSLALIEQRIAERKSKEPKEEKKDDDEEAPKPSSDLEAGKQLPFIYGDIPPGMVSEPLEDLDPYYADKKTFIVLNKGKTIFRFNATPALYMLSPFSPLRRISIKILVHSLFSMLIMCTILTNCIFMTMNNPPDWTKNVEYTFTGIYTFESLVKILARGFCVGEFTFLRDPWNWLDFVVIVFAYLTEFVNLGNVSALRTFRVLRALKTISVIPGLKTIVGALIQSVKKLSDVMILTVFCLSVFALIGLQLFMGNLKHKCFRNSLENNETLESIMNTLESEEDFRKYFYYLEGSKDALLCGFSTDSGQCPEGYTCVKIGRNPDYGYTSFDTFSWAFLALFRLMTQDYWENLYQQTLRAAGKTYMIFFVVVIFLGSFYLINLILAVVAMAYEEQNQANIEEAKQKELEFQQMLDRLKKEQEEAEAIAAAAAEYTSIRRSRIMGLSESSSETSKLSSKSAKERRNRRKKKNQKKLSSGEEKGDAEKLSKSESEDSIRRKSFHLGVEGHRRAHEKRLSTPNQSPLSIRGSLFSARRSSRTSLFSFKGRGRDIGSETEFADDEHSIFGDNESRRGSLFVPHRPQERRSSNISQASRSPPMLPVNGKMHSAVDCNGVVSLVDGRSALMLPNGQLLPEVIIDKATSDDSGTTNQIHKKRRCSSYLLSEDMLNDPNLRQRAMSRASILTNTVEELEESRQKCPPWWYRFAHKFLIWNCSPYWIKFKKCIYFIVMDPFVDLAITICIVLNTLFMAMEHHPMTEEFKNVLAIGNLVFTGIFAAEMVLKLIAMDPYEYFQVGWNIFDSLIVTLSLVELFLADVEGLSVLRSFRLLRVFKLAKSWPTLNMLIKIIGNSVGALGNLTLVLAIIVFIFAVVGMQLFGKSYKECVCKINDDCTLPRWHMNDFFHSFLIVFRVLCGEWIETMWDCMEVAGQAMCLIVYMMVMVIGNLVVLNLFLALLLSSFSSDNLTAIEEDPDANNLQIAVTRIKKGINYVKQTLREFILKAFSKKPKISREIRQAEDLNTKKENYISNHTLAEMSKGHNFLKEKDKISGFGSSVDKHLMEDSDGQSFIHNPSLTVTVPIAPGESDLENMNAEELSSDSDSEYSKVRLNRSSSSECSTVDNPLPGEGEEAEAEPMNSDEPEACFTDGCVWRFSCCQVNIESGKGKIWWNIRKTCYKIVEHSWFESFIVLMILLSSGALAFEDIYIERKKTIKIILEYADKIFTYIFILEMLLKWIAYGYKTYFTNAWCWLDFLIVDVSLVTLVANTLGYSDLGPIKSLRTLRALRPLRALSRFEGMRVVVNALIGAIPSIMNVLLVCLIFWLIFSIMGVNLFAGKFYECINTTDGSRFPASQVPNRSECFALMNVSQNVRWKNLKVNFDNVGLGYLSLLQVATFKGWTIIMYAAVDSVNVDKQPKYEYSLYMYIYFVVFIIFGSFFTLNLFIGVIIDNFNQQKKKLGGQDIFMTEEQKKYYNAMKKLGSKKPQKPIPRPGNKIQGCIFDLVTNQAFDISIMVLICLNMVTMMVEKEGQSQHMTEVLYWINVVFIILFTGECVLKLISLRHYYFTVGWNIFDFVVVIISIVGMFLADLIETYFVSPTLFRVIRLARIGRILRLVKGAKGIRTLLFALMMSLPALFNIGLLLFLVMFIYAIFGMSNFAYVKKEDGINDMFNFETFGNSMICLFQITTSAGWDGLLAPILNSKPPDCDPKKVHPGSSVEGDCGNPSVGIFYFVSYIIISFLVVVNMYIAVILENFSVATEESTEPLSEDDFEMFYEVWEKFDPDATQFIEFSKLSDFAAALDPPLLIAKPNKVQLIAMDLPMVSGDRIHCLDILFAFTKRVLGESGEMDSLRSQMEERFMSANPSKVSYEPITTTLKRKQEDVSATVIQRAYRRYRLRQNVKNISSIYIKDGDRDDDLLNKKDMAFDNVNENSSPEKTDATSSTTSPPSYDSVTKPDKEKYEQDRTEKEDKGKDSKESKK

Row | Structure (SMILES) | pKi
1 | NC(=O)n1ccc(-c2ccc(Oc3ccc(Cl)cc3F)cc2)n1 | 7.89
2 | NC(=O)n1ccc(-c2ccc(-c3ccccc3Cl)cc2)n1 | 6.95

Target: hERG (KCNH2) (Homo sapiens, UniProt Q12809)
Assay: Displacement of [35S][…] from human ERG channel at 10 uM
Summary of the method: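 hERG binding assay measuring displacement of 35S-labeled MK-0499, a known hERG blocker. Test compound at 10 μM; result expressed as percent inhibition of binding.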

hERG (KCNH2), sequence (Q12809 whole entry): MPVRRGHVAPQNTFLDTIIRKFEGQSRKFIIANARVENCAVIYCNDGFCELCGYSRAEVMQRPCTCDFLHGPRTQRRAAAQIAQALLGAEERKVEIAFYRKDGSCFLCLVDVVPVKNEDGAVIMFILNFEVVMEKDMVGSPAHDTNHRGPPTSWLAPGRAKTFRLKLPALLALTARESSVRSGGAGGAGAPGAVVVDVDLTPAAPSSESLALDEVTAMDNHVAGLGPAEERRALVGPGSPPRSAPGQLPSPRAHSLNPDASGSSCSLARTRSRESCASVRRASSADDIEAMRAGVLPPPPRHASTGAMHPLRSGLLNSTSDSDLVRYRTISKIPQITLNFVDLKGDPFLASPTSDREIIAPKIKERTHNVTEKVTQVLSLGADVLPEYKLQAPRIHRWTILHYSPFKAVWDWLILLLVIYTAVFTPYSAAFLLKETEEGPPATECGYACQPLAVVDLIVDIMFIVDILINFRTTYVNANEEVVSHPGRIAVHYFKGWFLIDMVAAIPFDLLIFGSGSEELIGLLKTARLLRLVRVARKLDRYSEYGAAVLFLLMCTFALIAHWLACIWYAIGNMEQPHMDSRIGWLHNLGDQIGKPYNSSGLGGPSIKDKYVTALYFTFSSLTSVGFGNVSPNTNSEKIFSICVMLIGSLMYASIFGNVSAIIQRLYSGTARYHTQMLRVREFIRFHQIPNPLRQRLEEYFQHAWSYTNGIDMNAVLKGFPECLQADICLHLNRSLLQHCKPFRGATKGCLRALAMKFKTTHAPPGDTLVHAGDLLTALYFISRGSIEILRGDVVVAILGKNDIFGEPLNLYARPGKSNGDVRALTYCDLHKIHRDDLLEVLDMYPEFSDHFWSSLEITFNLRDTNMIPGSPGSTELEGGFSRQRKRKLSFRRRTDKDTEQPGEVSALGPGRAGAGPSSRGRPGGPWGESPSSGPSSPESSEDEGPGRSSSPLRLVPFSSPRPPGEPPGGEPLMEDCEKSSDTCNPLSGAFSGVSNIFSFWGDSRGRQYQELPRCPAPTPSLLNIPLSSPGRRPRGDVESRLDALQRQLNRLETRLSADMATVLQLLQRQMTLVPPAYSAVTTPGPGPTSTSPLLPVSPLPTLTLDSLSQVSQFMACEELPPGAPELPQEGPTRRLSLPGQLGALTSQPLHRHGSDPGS

Row | Structure (SMILES) | inhibition at 10 µM [%]
3 | Cc1cc(C(N)=O)nn1-c1cccc(-c2ccccc2Cl)c1 | 8
4 | Cc1cc(C(N)=O)nn1-c1ccc(OC(F)(F)F)c(-c2ccccc2OC(F)(F)F)c1 | 77
5 | Cc1cc(C(N)=O)nn1-c1cccc(-c2ccccc2Oc2ccccc2)c1 | 13
6 | Cc1cc(C(N)=O)nn1-c1cccc(-c2cccc(F)c2C(F)(F)F)c1 | 73
7 | Cc1cc(C(N)=O)nn1-c1cccc(-c2cc(F)ccc2C(F)(F)F)c1 | 41
8 | NC(=O)c1cc(N)n(-c2cccc(-c3ccccc3OC(F)(F)F)c2)n1 | 44
9 | Cc1cc(C(N)=O)nn1-c1ccc(F)c(-c2ccccc2OC(F)(F)F)c1 | 66
10 | NC(=O)c1cc(-c2cccc(-c3ccccc3OC(F)(F)F)c2)n[nH]1 | 94
11 | NC(=O)c1ccn(-c2cccc(-c3ccccc3OC(F)(F)F)c2)n1 | 51

Target: T1, Sodium channel protein type 9 subunit alpha
Assay: Inhibition of human Nav 1.7 channel by voltage-ion-probe-reader
Summary of the method: (§1)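 Functional membrane-potential FRET assay on voltage-gated hNav1.7, read on a voltage-ion-probe reader (VIPR). Results given as IC50 or as percent inhibition at 10 μM.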
Target sequence in this assay (Q15858 whole entry): as the sequence (Q15858 whole entry) above

Row | Structure (SMILES) | pIC50
12 | Cc1cc(C(N)=O)nn1-c1cccc(-c2ccccc2Cl)c1 | 6.13
13 | Cc1cc(C(N)=O)nn1-c1ccc(OC(F)(F)F)c(-c2ccccc2OC(F)(F)F)c1 | 6.43
14 | Cc1cc(C(N)=O)nn1-c1cccc(-c2ccccc2Oc2ccccc2)c1 | 6.06
15 | Cc1cc(C(N)=O)nn1-c1cccc(-c2cccc(F)c2C(F)(F)F)c1 | 6.11
16 | Cc1cc(C(N)=O)nn1-c1cccc(-c2cc(F)ccc2C(F)(F)F)c1 | 6.39
17 | CC(C)(C)c1cc(C(N)=O)nn1-c1cccc(-c2ccccc2OC(F)(F)F)c1 | 5.86
18 | NC(=O)c1cc(N)n(-c2cccc(-c3ccccc3OC(F)(F)F)c2)n1 | 6.95
19 | Cc1cc(C(N)=O)nn1-c1ccc(F)c(-c2ccccc2OC(F)(F)F)c1 | 6.79
20 | NC(=O)c1cc(-c2cccc(-c3ccccc3OC(F)(F)F)c2)n[nH]1 | 6.29
21 | NC(=O)c1ccn(-c2cccc(-c3ccccc3OC(F)(F)F)c2)n1 | 7.19

Target: T1, Sodium channel protein type 9 subunit alpha
Assay: Inhibition of human Nav 1.7 channel at 10 uM by voltage-ion-probe-reader
Summary of the method: as §1
Target sequence in this assay (Q15858 whole entry, looked up): as the sequence (Q15858 whole entry) above

Row | Structure (SMILES) | inhibition [%]
22 | Cc1cc(C(N)=O)nn1-c1cccc(-c2cc(C(F)(F)F)cc(C(F)(F)F)c2)c1 | 17

Test system: not listed separately
Assay: Clearance in rat plasma at 1 mg/kg, ip
Assay type: ADME, organism-based
Set-up: dose 1 mg/kg, route intraperitoneal

Row | Structure (SMILES) | CL/F [mL/min/kg]
23 | NC(=O)n1ccc(-c2ccc(-c3ccccc3Cl)cc2)n1 | 125

Reference: ChEMBL document CHEMBL1221355, “Substituted biaryl pyrazoles as sodium channel blockers” (Bioorg Med Chem Lett, 2010)
